Consider 37 sequences from the array DNA melting data of Ke et al. (doi:10.1101/2024.01.08.574731).

A short description of data set [1]: folding enthalpy; higher = less favourable; fluorescence melt of hairpins on a sequencing array, two-state fit. Conditions: sodium 0.088 M. In outline:
(§1)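 Cy3 signals were normalised both to pre-quench Cy3 and to control constructs. They came from library hairpins carrying annealed Cy3 and quencher oligos on a sequenced MiSeq flow cell, imaged in 50 mM Na-HEPES pH 8.0, 25 mM NaCl, in 2.5 °C steps up to 60 °C. Bootstrapped two-state fits gave melting temperature and folding enthalpy, and four replicates were combined by inverse variance. Fitted temperatures were then raised by 9.35 °C to match UV melts.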

Data set [2] in a line: melting temperature; fluorescence melt of hairpins on a sequencing array, two-state fit, raised by 9.35 °C to match UV melts. Conditions: sodium 0.088 M. In outline: as §1

Turning to GATCGGATGGCCGATC ((((((....)))))), the folding enthalpy in data set [1] was -29.9 kcal/mol. Besides, the Tm in data set [2] came out at 56.1 °C.

As for GGCCAAGGAAACCTAGCC (((.(.(....).).))), the folding enthalpy in data set [1] is -27.2 kcal/mol. Besides, in data set [2], the Tm turned out to be 31.3 °C.

For GCCAAGCGAAAGCTTAGC ((.((((....)))).)), in data set [1], the folding enthalpy was -17.6 kcal/mol. In addition, the Tm in data set [2] is 48.9 °C.

Regarding GATCCACACGTGGATC ((((((....)))))), the folding enthalpy in data set [1] is -35.1 kcal/mol. In addition, in data set [2], the Tm is 59 °C.

For GCAGCCGAAAGGCCGTGC ((((((....)))..))), the folding enthalpy in data set [1] was -13.3 kcal/mol. Also, the Tm in data set [2] stood at 41.9 °C.

Regarding GCGTCTGCGAAAGCACGC (((..(((....)))))), the folding enthalpy in data set [1] is -18.5 kcal/mol. Besides, the Tm in data set [2] amounted to 52.3 °C.

As for GATCGTCGAAACGATC ((((((....)))))), the folding enthalpy in data set [1] was -38.3 kcal/mol. In data set [2], the Tm came to 53.5 °C.

GCAACGGGAAACCGTCAC (..((((....))))..): the folding enthalpy in data set [1] is -11.2 kcal/mol. Besides, in data set [2], the Tm amounted to 27.1 °C.

Regarding GATCCGACCCCGGATC ((((((....)))))), the folding enthalpy in data set [1] is -42.1 kcal/mol. Moreover, the Tm in data set [2] came to 54.4 °C.

GCTACTGGAAACAGTGGC ((.((((....)))).)): the folding enthalpy in data set [1] was -38.3 kcal/mol. Also, in data set [2], the Tm is 51.7 °C.

As to GTTTGCCGAAAGGCCAAC (((.(((....))).))), the folding enthalpy in data set [1] is -20.9 kcal/mol. Further, the Tm in data set [2] amounted to 41.5 °C.

Turning to GATCCTGTCAGGATC ((((((...)))))), in data set [1], the folding enthalpy is -36.7 kcal/mol. In data set [2], the Tm was 56.5 °C.

GTGCTGGGAAACCGGCAC ((((.((....)).)))): the folding enthalpy in data set [1] is -41.1 kcal/mol. The Tm in data set [2] was 61 °C.

Regarding GCTGCGCGAAAGCACTGC ((.(.((....)).).)), the folding enthalpy in data set [1] was -24.2 kcal/mol. Further, the Tm in data set [2] came to 53.3 °C.

Take GAGTTGCGAAAGCATCTC (((.(((....))).))): in data set [1], the folding enthalpy is -28.6 kcal/mol. In data set [2], the Tm was determined as 50.1 °C.

As for GATGGCGAAAGCCGATC ((((((....))).))), the folding enthalpy in data set [1] was -15.4 kcal/mol. For the same sequence, the Tm in data set [2] was 47.6 °C.

Consider GCACTAGCGAAAGCTTGC (((..(((....)))))), for which the folding enthalpy in data set [1] is -12.6 kcal/mol. Also, in data set [2], the Tm is 38.6 °C.

Regarding GATCGTCAAGACGATC ((((((....)))))), in data set [1], the folding enthalpy was -37.5 kcal/mol. Further, the Tm in data set [2] came to 58.7 °C.

Consider GCTAGCGGAAACGCTGGC ((.((((....)))).)), for which, in data set [1], the folding enthalpy is -33.3 kcal/mol. In addition, the Tm in data set [2] was found to be 60.3 °C.

As for GCCCGTGGAAACACGAGC ((.((((....)))).)), the folding enthalpy in data set [1] is -24 kcal/mol. Besides, the Tm in data set [2] was 50.8 °C.

Take GAAGGGGGAAACTCCTTC (((((.(....).))))): the folding enthalpy in data set [1] is -25.6 kcal/mol. In addition, the Tm in data set [2] is 45.6 °C.

As for GGGAGCGAAAGCTACCCC ((((((....)))..))), the folding enthalpy in data set [1] was -12 kcal/mol. In data set [2], the Tm is 59.8 °C.

In the case of GGGTAGCGAAAGCTTCCC (((.(((....))).))), the folding enthalpy in data set [1] is -36.5 kcal/mol. Also, the Tm in data set [2] came out at 56.6 °C.

For the sequence GTCTCAGGAAACTGGGAC (((.(((....))).))), in data set [1], the folding enthalpy was -35.6 kcal/mol. In addition, in data set [2], the Tm came to 49.8 °C.

With CATTGGAAACAATG (((((....))))), the folding enthalpy in data set [1] was -22.2 kcal/mol. Moreover, the Tm in data set [2] stood at 42.3 °C.

As to CGCCTGCGGAAACGCGCG (((..(((....)))))), in data set [1], the folding enthalpy is -16.9 kcal/mol. Moreover, the Tm in data set [2] turned out to be 42.1 °C.

Regarding GATCTCATTGAGATC ((((((...)))))), the folding enthalpy in data set [1] is -34.9 kcal/mol. Moreover, the Tm in data set [2] was 54.2 °C.

With GTATAACGAAAGTTGTAC (((.(((....))).))), the folding enthalpy in data set [1] was -28.4 kcal/mol. For the same sequence, the Tm in data set [2] turned out to be 45.5 °C.

Take GCGCGCGAAAGCGTACGC ((((((....)))..))): the folding enthalpy in data set [1] was -17.5 kcal/mol. In data set [2], the Tm was 61.5 °C.

On to GAGGGCGGAAACACCCTC (((((.(....).))))), for which the folding enthalpy in data set [1] was -33.7 kcal/mol. In addition, the Tm in data set [2] is 49.6 °C.

In the case of GATCGTCAGAACGATC ((((((....)))))), the folding enthalpy in data set [1] was -35.2 kcal/mol. Besides, in data set [2], the Tm came to 55.1 °C.

Consider GATGCCGAAAGGCCTATC ((((((....)))..))), for which the folding enthalpy in data set [1] is -6.67 kcal/mol. Moreover, the Tm in data set [2] came to 24 °C.

Regarding GATCCCTTGGGGGATC ((((((....)))))), the folding enthalpy in data set [1] was -46.9 kcal/mol. Moreover, the Tm in data set [2] was 60.1 °C.

Regarding GGTCTAGGAAACCAGACC (((((.(....).))))), in data set [1], the folding enthalpy was -35.1 kcal/mol. Moreover, the Tm in data set [2] came to 45 °C.

On to GGCACCCCGAAAGGGGCC (((..(((....)))))), for which the folding enthalpy in data set [1] was -12.9 kcal/mol. Besides, the Tm in data set [2] came out at 53.1 °C.

For GCTTGGGGAAACCCAAAC (.(((((....))))).), the folding enthalpy in data set [1] was -14.5 kcal/mol. In addition, the Tm in data set [2] is 39.3 °C.

With GATCAAGGGGTTGATC ((((((....)))))), the folding enthalpy in data set [1] was -29.4 kcal/mol. Also, in data set [2], the Tm worked out at 42.8 °C.
